# CSC inhib = blocks cancer stem cells; 300,000 tested, 1.1% active; inhibition, % at 7.5 µM; cancer stem cell-like cells viability, luminescence; in the data active means inhibition above about 75%; inconclusive means no clear call, values can overlap the other calls; tested in HMLE shEcad cells
# Lmaj promast = reduces viability of Leishmania major promastigotes. inhibition, % at 10 µM. 200,000 tested, 9% active. resazurin fluorescence viability; in the data active means inhibition above about 50%;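 further: promastigotes grown with compound for 44 hours at 28 °C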
# T cruzi repl = T. cruzi replication inhibition | inhibition, % (test concentration not listed) | 300,000 tested, 1.4% active | T. cruzi beta-gal in NIH3T3, luminescence, 90 h;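 active means mean inhibition across valid replicates above about 55%, limit read from the data; inconclusive means mean below that limit but half or more replicates reach it; inactive means mean below it, under half of replicates reach it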;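 further: signal also drops with host cell toxicity which is not excluded here; 0% = plate median of DMSO wells and 100% = zero luminescence signal; higher percent means less beta-gal luminescence so fewer parasites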
#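 Assay system: NIH/3T3 host cells with β-galactosidase reporter T. cruzi; input: 5,000 host fibroblasts per well; compound: single 50 nL compound addition per well in DMSO; timing: ≥90 h infection period, 3 h prior cell attachment; measured by: GalScreen β-gal luminescence, detergent lysis, 60 min; evaluation: percent inhibition of parasite-derived β-gal signal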
# Mdm2-MdmX inh = human Mdm2/MdmX binding inhibition. SaOS-2 split-luciferase Mdm2/MdmX complementation, luminescence. inhibition, % at 8 µM. 330,000 tested, 3% active. AID 485346;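 active means inhibition of at least 50% at 8 µM in the primary screen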
# Beta cell apopt = beta cell apoptosis inhibition; INS-1E cytokine-induced death, ATP luminescence, 48 h; percent of positive-control rescue, neutral wells zero; 300,000 tested, 0.8% active; AID 435005; protection from apoptosis, % (no concentration beside the values);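 active means Every replicate reaches about 75%, or at least half do and their mean reaches it too, limit read from the data; inconclusive means At least half of replicates reach the limit but their mean does not; inactive means Under half of replicates reach the limit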;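 further: 0% = cytokine-treated negative control wells and 100% = positive control rescue; higher means more ATP so stronger rescue from cytokine killing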
# SKKanGAS inh = SKKanGAS growth inhibition | S. pyogenes SKKanGAS, kanamycin growth, BacTiter-Glo, 6 h | inhibition, % at 7.5 µM | 300,000 tested, 1.3% active | AID 1662;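 active means mean replicate score, as percent of positive control median, at least 50; inconclusive means mean below 50 but one replicate at or above 50; inactive means mean and every replicate below 50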;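 further: strain carries kanamycin resistance gene driven by streptokinase promoter and grows in 40 µg/ml kanamycin; loss of luminescence reflects streptokinase promoter inhibition or plain growth inhibition; 0% = median of DMSO wells and 100% = positive control at its reference dose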
# Mdm2-MdmX conf = human Mdm2/MdmX binding inhibition, confirmed; 10,000 tested, 55% active; AID 489028; shares compounds with Mdm2-MdmX inh; inhibition, % at 8 µM; luminescent assay; in the data active means inhibition above about 40%
# FLuc counter = inhibits full-length luciferase, flagging false Mdm2/MdmX hits | shares compounds with Mdm2-MdmX inh | inhibition, % at 8 µM | 6,200 tested, 77% active | SaOS-2 full-length luciferase counterscreen, luminescence;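 active means mean inhibition at 8 µM reaching about 37%, which flags the compound as non-specific, limit read from the data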;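 further: p53-null SaOS-2 cells with luciferase driven by a doxycycline-inducible promoter; compound on cells about two nights before reading with doxycycline added after day one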
# * = called active by the depositor; ? = inconclusive; / = no result given. A selection: hits, their analogues and other compounds. The true share with any hit is near 9.4%.
SMILES,CSC inhib,Lmaj promast,T cruzi repl,Mdm2-MdmX inh,Beta cell apopt,SKKanGAS inh,Mdm2-MdmX conf,FLuc counter
Cc1cc(C)c(OCCN2C(=O)NC(C)(C)C2=O)c(Cl)c1,-13,8,-7,4,1,0,/,/
Cc1cc(-n2c(SCC(=O)Nc3ccc(F)c(F)c3)nc3n[nH]c(C)c3c2=N)ccc1Cl,68,/,16,94*,76*,19,71*,42*
COC(=O)c1ccc(NC(=O)CSCc2ccc(C)cc2)cc1,-5,4,2,0,-2,-12,/,/
O=C(NC1CCCCC1)c1n[nH]c2c1CCCCC2,/,/,/,71*,5,/,69*,65*
CC(NC(=O)OC(C)(C)C)C(=O)NC(CCC(=O)OCc1ccccc1)C(N)=O (stereo not given),0,-1,1,-5,0,2,/,/
COCCn1cnnc1SCC(=O)Nc1ccc(N2CCCCC2)cc1,-4,/,/,4,0,/,/,/
COc1cc(/C=N/NC(=O)CSc2n[nH]c(=O)[nH]c2=O)cc(OC)c1O,8,-6,-17,5,-3,-17,/,/
Cn1c(=O)n(C)c2cc([N+](=O)[O-])c(N3CCN(S(=O)(=O)c4ccc(C(C)(C)C)cc4)CC3)cc21,29,70*,46,60*,31,-11,38,70*
O=C(NC(CSCc1ccccc1)C(=O)N/N=C/c1ccc(O)cc1O)c1ccc([N+](=O)[O-])cc1 (stereo not given),105*,100*,26,65*,78*,71*,74*,34
CC1CC(NC(=O)CC#N)CC(C)(C)C1 (stereo not given),-6,/,-17,2,/,0,/,/
CN(C)CCCNC(=O)c1ccc(-c2cc(O)c3ncccc3c2)cc1,/,/,/,55*,-10,/,34,55*
CCN(CC)S(=O)(=O)c1cccc(NC(=O)Nc2cccc(C(F)(F)F)c2)c1,103*,100*,42,68*,112*,35,93*,52*
COc1cc(C(CCN2CCCCC2)c2c(OC)cc(OC)c3c(-c4ccccc4)cc(=O)oc23)cc(OC)c1OC (stereo not given),-6,/,42,65*,11,9,24,/
N#C/C(=C(/O)COC(=O)CSc1ccc2ccccc2c1)c1nc2ccccc2[nH]1,-1,-3,-12,51*,-3,2,1,/
COc1ccc(-c2csc(NC(=O)CSc3ncn[nH]3)n2)cc1OC,5,4,-3,17,-2,-4,/,/
CC1CCCC(C)N1CCCNC(=O)c1cc2c(s1)-c1ccccc1OC2 (stereo not given),22,/,13,61*,-6,-9,26,/
C=CC(C)(C)c1c(O)c(CC=C(C)C)c(O)c2c(=O)c3ccc(O)c(O)c3oc12,-7,/,?,92*,107*,103*,86*,55*
CCOc1ccc(OCCC(=O)OCC(=O)NCc2ccc(Cl)cc2)cc1,-3,/,-10,15,-4,-46,/,/
CC(C)OC(=O)COc1ccc(-c2ccccc2)cc1,-11,-8,-12,-1,-1,8,/,/
CCN1CCN(Cc2ccc(NC(=O)c3ccc(C)c(NC(=O)c4cccc5[nH]ccc45)c3)cc2C(F)(F)F)CC1,5,/,14,55*,-3,-1,25,/
O=c1c2ccccc2nc(COc2ccccc2)n1/N=C/c1c[nH]c2ccccc12,16,3,23,27,3,-5,/,/
Cc1ccccc1Cn1c(=O)n(-c2ccccc2)c(=O)c2ccc(C(=O)NCc3ccco3)cc21,-1,-6,-42,68*,2,-2,22,/
O=c1c2ccccc2c(C=Nc2cccc(O)c2)c(O)n1-c1ccc2c(c1)OCO2,52,-1,-7,82*,26,25,36,/
COc1ccccc1NC(=O)c1cc2c(CO)cnc(C)c2oc1=Nc1cccc(C(N)=O)c1,12,/,-1,79*,68,15,41*,90*
CS(=O)(=O)c1nc(-c2cccs2)cc(C(F)(F)F)n1,100*,37,77*,100*,91*,-16,99*,1
SMILES,CSC inhib,Lmaj promast,T cruzi repl,Mdm2-MdmX inh,Beta cell apopt,SKKanGAS inh,Mdm2-MdmX conf,FLuc counter
O=C1c2ccccc2OC2(C=Cc3ccccc3O2)N1Cc1ccccc1 (stereo not given),/,24,21,54*,14,40,48*,40*
CSc1cccc(NC(=O)C2CCCN(c3ncnc4c3nc3n4CCCCC3)C2)c1 (stereo not given),42,/,17,57*,-12,12,-23,/
CCOC(=O)c1oc2ccc(OC)cc2c1NC(=O)CN1CCN(C)CC1,3,6,5,-10,/,16,/,/
COC(=O)c1c(NC(=O)c2ccc(OC(C)C)cc2)sc2c1CC(C)(C)NC2(C)C,53,31,?,94*,/,5,77*,24
O=C(CN1C(=O)NC2(CCCCCC2)C1=O)N1CCN(c2ccccc2)CC1,/,/,/,2,-7,/,/,/
CCN1C(=O)[C@H]2[C@@H](c3ccc(-c4cccc(Cl)c4)c(OC)c3)N3CCC[C@@]3(C(=O)OC)[C@H]2C1=O,/,/,/,-12,1,/,/,/
CC(=O)c1ccc(NC(=O)C(C)O/N=C(\N)c2ccccc2)cc1 (stereo not given),3,/,/,8,-2,/,/,/
COc1ccc(C(=O)C2CCCN(Cc3cc(C)c(O)c(C)c3)C2)c(OC)c1 (stereo not given),?,/,27,0,2,0,/,/
COc1ccc(/C=N/Nc2c(Cl)cc(Cl)cc2Cl)cc1CN1CCOCC1,18,24,-4,3,-8,17,/,/
CC(=O)c1cc(Cl)ccc1OC(=O)c1ccco1,1,-6,-12,19,-6,5,/,/
COc1ccc(/C=C/C(=O)NC(=S)N2CCOCC2)cc1,/,/,-15,-13,-4,11,/,/
O=C1/C(=C\c2ccc(O)cc2)SC(=S)N1Cc1ccccc1,-13,/,6,36,9,8,/,/
COc1cc(-c2noc(C)c2C#Cc2ccsc2)cc(OC)c1OC,64,/,14,65*,10,15,68*,78*
O=C(/C=C\Nc1ccc2c(c1)OCO2)c1ccccn1,-14,-7,-1,72*,7,22,65*,39*
COC(=O)/C=C/c1ccccc1CN1[C@@H](CC(=O)OC)c2ccccc2S1(=O)=O,0,/,/,5,-6,/,/,/
CCCCn1c(N)c(N(CC(C)C)C(=O)CCCc2cccs2)c(=O)[nH]c1=O,0,/,-4,16,-3,-3,/,/
Cc1ccc(N2CCC(N3CCN(C)C(CCO)C3)CC2)cc1 (stereo not given),36,/,-1,-8,/,0,/,/
COc1ccc(S(N)(=O)=O)cc1C(=O)OCC(=O)Nc1sccc1C#N,-4,/,/,17,1,/,/,/

# Screens: PubChem, several laboratories
